Compound activity: PubChem BioAssay, Johns Hopkins Ion Channel Center
Most compounds without a hit are left out; they make up all but 3.5% or so of the library.
RGS4 act = potentiators or activators of RGS4 | HEK293 M3R/inducible RGS4, carbachol calcium flux Fluo4; stronger effect = lower value | B-score at 10 µM | hit rate 0.92% among 310,000 | AID 463111;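 active = B-score of the integrated calcium signal more than 4 SD below the library mean, with starting fluorescence not abnormally high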;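 also: negative B-score means reduced calcium response which marks RGS4 activation or potentiation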
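System – HEK293 FlpIn-TREx cells, stable M3R, doxycycline-inducible RGS4 · Reagent – ECmax carbachol challenge · Times – compound preincubation 20 min at room temperature before agonist · Technique – Fluo4 fluorescence kinetic imaging of calcium · Measure – B score of integrated Fluo4 ratio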
MrgX1 allo act = human MrgX1 positive allosteric modulation, primary screen | Q96LB2 | MrgX1-HEK293, Fluo-4 calcium flux, FDSS; stronger effect = higher value | B-score at 10 µM | hit rate 0.63% among 310,000;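 active = plate-corrected calcium response at least 3 library SD above typical, normal starting fluorescence, not activating the receptor alone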;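 also: compound read alongside a low EC10 to EC30 dose of BAM8-22 agonist; peak minus trough fluorescence over baseline measured at the second addition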
Target sequence (Q96LB2 whole entry, looked up): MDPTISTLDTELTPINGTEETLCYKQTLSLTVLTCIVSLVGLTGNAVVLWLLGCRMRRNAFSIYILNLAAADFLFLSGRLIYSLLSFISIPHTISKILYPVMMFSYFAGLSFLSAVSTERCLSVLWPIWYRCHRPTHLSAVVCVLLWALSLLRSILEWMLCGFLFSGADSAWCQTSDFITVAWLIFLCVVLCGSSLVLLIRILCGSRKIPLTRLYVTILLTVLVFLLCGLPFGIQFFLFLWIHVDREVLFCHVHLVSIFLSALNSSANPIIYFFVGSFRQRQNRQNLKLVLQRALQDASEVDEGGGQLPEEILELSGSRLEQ
MrgX1 ag = activates human MrgX1 receptor signaling; Q96LB2; MrgX1-HEK293 cells, Fluo-4 calcium fluorescence, agonist mode; stronger effect = higher value; B-score at 10 µM; hit rate 0.44% among 310,000; AID 588627;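 active = calcium response B-score plate-corrected fluorescence ratio at least 3 library SD, with starting fluorescence B-score inside 5 SD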
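Material – MrgX1-expressing HEK293 cells · Input – 15,000 cells seeded per well · Dosing – compound as first of three additions · Times – overnight seeding, then 1 h dark dye loading · Measured by – kinetic Fluo-4 NW fluorescence of intracellular calcium · Read-out – B-scored fluorescence response ratio · Benchmarks – positive and negative control wells on each plate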
MrgX1 antag = antagonists of human MrgX1 receptor; B-score at 10 µM; hit rate 1.3% among 310,000; Q96LB2; MRGX1-HEK293 calcium flux, Fluo-4, BAM8-22 antagonism; stronger effect = lower value; AID 588676;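 active = calcium-response B-score plate-corrected more than 3 library SD below zero, starting fluorescence within 5 deviations, no agonist response on first addition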;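 also: peak minus trough fluorescence over baseline after final BAM8-22 challenge near maximal dose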
RGS4 inh = human RGS4 inhibition; HEK293 M3R/RGS4 inducible, Fluo-4 calcium flux; stronger effect = higher value; triggered by carbachol at its EC20; B-score at 10 µM; hit rate 0.45% among 310,000;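 active = B-score, a plate-corrected calcium signal, over three deviations above library mean, with baseline fluorescence within five deviations of library mean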;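 also: RGS4 expression induced by doxycycline in cells with stable M3 receptor; B-score is computed from the integrated fluorescence ratio over baseline after carbachol; higher B-score means a larger calcium signal and so more RGS4 inhibition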
Target sequence (P49798 whole entry, looked up): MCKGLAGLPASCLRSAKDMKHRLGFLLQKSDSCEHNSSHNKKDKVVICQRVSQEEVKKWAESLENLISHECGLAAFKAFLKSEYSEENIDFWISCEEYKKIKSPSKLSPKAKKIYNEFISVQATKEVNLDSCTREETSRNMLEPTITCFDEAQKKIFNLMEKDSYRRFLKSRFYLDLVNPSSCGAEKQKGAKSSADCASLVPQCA
RGS4 act valid = RGS4 activation, validation assay; shares compounds with RGS4 act; HEK293 M3R/RGS4 inducible, carbachol calcium flux Fluo4; inhibition, % at 10 µM; hit rate 89% among 1,100;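 active = inhibition above 3 SD of the buffer control wells, cut at about 41% in these data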;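 also: signal is the integrated peak-minus-minimum Fluo4 fluorescence over baseline ratio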
M3R Ca counter = RGS4 activator counter-screen hit in non-induced cells; HEK293 M3R non-induced RGS4, Fluo4 calcium flux; after carbachol challenge at its EC90; inhibition, % at 10 µM; shares compounds with RGS4 act; hit rate 82% among 1,100;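 active = inhibition exceeding 3 SD of buffer-only control wells, cut at about 26% in these data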;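 also: percent drop in integrated peak-minus-baseline over baseline Fluo4 ratio after carbachol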
A number is an active result; - = inactive; . = no result shown.

SMILES	RGS4 act	MrgX1 allo act	MrgX1 ag	MrgX1 antag	RGS4 inh	RGS4 act valid	M3R Ca counter
O=CN1CCN(C(=O)c2ccc(-c3nc4ccccc4s3)s2)CC1	-	-	-	-	-	.	.
CCOC(=O)c1[nH]c2ccc(Br)cc2c1NC(=O)CCN1CCC(C)CC1	-	-	-	-	-	.	.
COc1ccc(-c2oc3ncnc(NCCN4CCOCC4)c3c2-c2ccc(OC)cc2)cc1	-9.8	-	-	-	-	88	70
CCCCCCCn1ccc(=N)cc1	-9.2	-	-	-	-	69	30
Cc1csc(NC(=O)c2sc3nc(-c4cccs4)ccc3c2N)n1	-8.9	-	93	-	-	88	83
COc1ccccc1C(=O)N/C(=C/c1ccco1)C(=O)Nc1cccc(C(=O)O)c1	-	-	-	-	-	.	.
O=C(CNC1CCCC1)Nc1ccc(N2CCCCCC2)cc1	-8	-	-	-	-	84	36
C/C(=N/O)c1ccc(Oc2cnccn2)cc1	-	-	-	-	-	.	.
CN1C(=O)c2ccc(N3CCCC3)cc2C1=O	-	-	-	-	-	.	.
COc1ccccc1C(=O)Nc1nnc(S(=O)(=O)N(C)Cc2ccccc2)s1	-8.9	-	-	-	-	89	52
CCCCOc1ccccc1Cn1c(=O)oc2ccc(C)cc21	-7.7	-	-	-	-	92	91
CN(CC1CCCN(CCc2cccc(C(F)(F)F)c2)C1)C(=O)c1cc2ccccc2o1 (configuration not stated)	-12	.	.	.	-	92	74
CCOc1cccc(-c2nc3c(s2)CCc2onc(-c4cccc([N+](=O)[O-])c4)c2-3)c1	-	-	-	-	-	.	.
CN(CCOc1ccc(Cl)cc1)C(=O)c1cc(-c2ccco2)nc2ccccc12	-8.5	-	-	-	-	91	66
CCN(CC)CCCOC(=O)C1(c2ccccc2)CCCC1	-10.8	-	-	-	-	95.0	92.8
Cc1ccccc1NS(=O)(=O)c1ccc(C(=O)N2CCCC2)cc1	-	-	-	-	-	.	.
CCN(CC)CCNC(=O)c1cc2c(=O)n(CC)c3ccccc3c2s1	-8.4	-	-	-	-	54	84
CC(C)(CNC(=O)c1ccc(NS(=O)(=O)c2ccc(F)cc2)cc1)N1CCOCC1	-	-	-	-	-	.	.
CN(CCN(C)C(C)(C)C)C(=O)C(c1ccccc1)c1ccccc1	-12	-	-	-	-	94	75
COc1ccc(OC)c2sc(N(CCCN(C)C)C(=O)CCS(=O)(=O)c3ccccc3)nc12	-13	-	-	-7.6	-	84	58
O=C(NCC1CCCN1S(=O)(=O)c1cccs1)c1ccccc1 (configuration not stated)	-	-	-	-	-	.	.
Cc1ccc(NC(=O)CN(C)C(=O)c2cc(-c3ccco3)nc3ccccc23)cc1	-8.3	-	-	-	-	61	-
C=C(C)CSc1nc2sc3c(c2c(=O)n1C1CCCCC1)CCN(C)C3	-7.8	-	-	-	-	93	86
CCOC(=O)c1c(C)[nH]c(C)c1S(=O)(=O)NCCN1CCN(c2ccccc2F)CC1	-	-	-	-	-	.	.
CN1/C(=C/C=C(C#N)C#N)C(C)(C)c2ccccc21	-7.8	-	-	-	-	88	82
SMILES	RGS4 act	MrgX1 allo act	MrgX1 ag	MrgX1 antag	RGS4 inh	RGS4 act valid	M3R Ca counter
CCCCCCCCCCCCC/C=C/[C@@H](O)[C@@H](N)CO	-	-	-	-	-	.	.
Cc1cc(C)cc(NC(=O)c2ccc(Cn3nc(C)c(Cl)c3C)o2)c1	-12	-	-	-	-	70	64
CCOC(=O)c1cc2sc(C)cc2n1CCCN1C(=O)c2ccccc2C1=O	-7.8	-	-	-	-	90	42
CC1(c2cccc(Br)c2)NC(=O)NC1=O (configuration not stated)	-	-	-	-	-	.	.
CC1(C)CC(=O)C(C2=NC3(CCCCC3)Cc3ccccc32)=C(O)C1	-	-	-	-	-	.	.
O=C(Cc1cccs1)N1CCN(c2ccc([N+](=O)[O-])cc2)CC1	-	-	-	-	-	.	.
